Test results reported in paper PMC6287672 (International Journal for Parasitology: Drugs and Drug …, 2018).

How the values were obtained:
Assay in all cases: two-electrode voltage clamp, Xenopus oocytes
Type in all cases: cell-based
[1] = target: T1, Hco-UNC-49BC (Haemonchus contortus, UniProt D6BK80)
T1 sequence (D6BK80 22-496): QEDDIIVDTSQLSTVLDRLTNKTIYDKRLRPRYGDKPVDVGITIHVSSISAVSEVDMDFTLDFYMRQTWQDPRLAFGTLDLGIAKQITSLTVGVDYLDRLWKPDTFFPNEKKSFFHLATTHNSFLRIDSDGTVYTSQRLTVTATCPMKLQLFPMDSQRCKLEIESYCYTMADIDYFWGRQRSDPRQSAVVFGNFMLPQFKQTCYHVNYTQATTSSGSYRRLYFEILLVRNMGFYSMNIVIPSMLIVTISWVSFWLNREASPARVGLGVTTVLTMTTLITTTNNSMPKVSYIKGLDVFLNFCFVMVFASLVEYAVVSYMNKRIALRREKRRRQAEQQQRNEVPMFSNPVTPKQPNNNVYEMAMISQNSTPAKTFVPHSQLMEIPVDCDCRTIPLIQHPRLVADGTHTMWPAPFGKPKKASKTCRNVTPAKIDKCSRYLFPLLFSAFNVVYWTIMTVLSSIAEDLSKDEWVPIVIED
T1 sequence (D6BJF3 22-440 partner): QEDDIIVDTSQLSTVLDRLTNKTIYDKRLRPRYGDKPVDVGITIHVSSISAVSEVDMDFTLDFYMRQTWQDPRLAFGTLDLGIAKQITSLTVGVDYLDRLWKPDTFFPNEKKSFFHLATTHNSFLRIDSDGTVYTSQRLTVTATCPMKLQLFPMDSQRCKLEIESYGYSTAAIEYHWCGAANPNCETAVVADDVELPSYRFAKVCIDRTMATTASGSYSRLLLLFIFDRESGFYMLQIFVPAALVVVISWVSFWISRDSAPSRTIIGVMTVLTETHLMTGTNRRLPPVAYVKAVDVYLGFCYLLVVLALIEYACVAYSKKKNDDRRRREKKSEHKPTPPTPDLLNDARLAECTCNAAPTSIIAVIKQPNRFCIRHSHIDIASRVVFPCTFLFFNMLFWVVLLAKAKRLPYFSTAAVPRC
In short: (§1)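 Oocytes from X. laevis, collagenase-treated in OR-2 (pH 7.5) for 2 h, were co-injected with wild-type or mutant hco-unc-49b cRNA plus wild-type hco-unc-49c cRNA and kept 48 h at 20ᵒC in supplemented ND96. Cells were clamped at −60 mV and GABA in ND96 was perfused, with 1–2 min ND96 washes between doses. Currents were normalised to each oocyte's maximal GABA response and fitted with a variable-slope Hill equation (≥5 oocytes, two batches).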

[2] = target: T2, Hco-UNC-49BC (Haemonchus contortus, UniProt D6BK80, D83C)
T2 sequence (D6BK80 22-496 D83C): T1 sequence (D6BK80 22-496)
T2 sequence (D6BJF3 22-440 partner): T1 sequence (D6BJF3 22-440 partner)
In short: as §1

[3] = target: T3, Hco-UNC-49BC (Haemonchus contortus, UniProt D6BK80, D83T)
T3 sequence (D6BK80 22-496 D83T): T1 sequence (D6BK80 22-496)
T3 sequence (D6BJF3 22-440 partner): T1 sequence (D6BJF3 22-440 partner)
In short: as §1

[4] = target: T4, Hco-UNC-49BC (Haemonchus contortus, UniProt D6BK80, H137A)
T4 sequence (D6BK80 22-496 H137A): T1 sequence (D6BK80 22-496)
T4 sequence (D6BJF3 22-440 partner): T1 sequence (D6BJF3 22-440 partner)
In short: as §1

[5] = target: T5, Hco-UNC-49BC (Haemonchus contortus, UniProt D6BK80, H137K)
T5 sequence (D6BK80 22-496 H137K): T1 sequence (D6BK80 22-496)
T5 sequence (D6BJF3 22-440 partner): T1 sequence (D6BJF3 22-440 partner)
In short: as §1

[6] = target: T6, Hco-UNC-49BC (Haemonchus contortus, UniProt D6BK80, D83E)
T6 sequence (D6BK80 22-496 D83E): T1 sequence (D6BK80 22-496)
T6 sequence (D6BJF3 22-440 partner): T1 sequence (D6BJF3 22-440 partner)
In short: as §1

[7] = target: T7, Hco-UNC-49BC (Haemonchus contortus, UniProt D6BK80, R159A)
T7 sequence (D6BK80 22-496 R159A): T1 sequence (D6BK80 22-496)
T7 sequence (D6BJF3 22-440 partner): T1 sequence (D6BJF3 22-440 partner)
In short: as §1

[8] = target: T8, Hco-UNC-49BC (Haemonchus contortus, UniProt D6BK80, E131A)
T8 sequence (D6BK80 22-496 E131A): T1 sequence (D6BK80 22-496)
T8 sequence (D6BJF3 22-440 partner): T1 sequence (D6BJF3 22-440 partner)
In short: as §1

[9] = target: T9, Hco-UNC-49BC (Haemonchus contortus, UniProt D6BK80, D83N)
T9 sequence (D6BK80 22-496 D83N): T1 sequence (D6BK80 22-496)
T9 sequence (D6BJF3 22-440 partner): T1 sequence (D6BJF3 22-440 partner)
In short: as §1

[10] = target: T10, Hco-UNC-49BC (Haemonchus contortus, UniProt D6BK80, R241A)
T10 sequence (D6BK80 22-496 R241A): T1 sequence (D6BK80 22-496)
T10 sequence (D6BJF3 22-440 partner): T1 sequence (D6BJF3 22-440 partner)
In short: as §1

[11] = target: T11, Hco-UNC-49BC (Haemonchus contortus, UniProt D6BK80, R241K)
T11 sequence (D6BK80 22-496 R241K): T1 sequence (D6BK80 22-496)
T11 sequence (D6BJF3 22-440 partner): T1 sequence (D6BJF3 22-440 partner)
In short: as §1

With NCCCC(=O)O [GABA] the EC50 [1] was 68 ± 17 µM, the EC50 [2] was 454 ± 47 µM and the EC50 [3] was 520 ± 34 µM. For the same compound, the EC50 [4] was 2170 ± 173 µM, the EC50 [5] was 4170 ± 745 µM and the EC50 [6] was 276 ± 37 µM. For the same compound, the EC50 [7] was 5470 ± 396 µM, the EC50 [8] was 219 ± 21 µM and the EC50 [9] was 342 ± 30 µM. For the same compound, the EC50 [10] was 5170 ± 473 µM and the EC50 [11] was 3790 ± 435 µM.
